High-throughput results: PubChem BioAssay, several laboratories
This is a sample that favours compounds with a hit; in the whole collection about 2.2% have one here.
Mot1-301 SUMO: inhibitors of SUMOylation pathway: yeast Mot1-301 growth rescue. growth rescue, % at 18.8 µM. 320,000 tested, 1% active. S. cerevisiae Mot1-301 growth rescue, ATP luminescence, 38.5C; percent above DMSO median, 100 means doubled;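 active means every valid replicate shows activation above 250% relative to neutral control wells; inactive means the rest, any valid replicate at or below 250%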
rRNA inh HTS: selective bacterial rRNA inhibition in E. coli; GFP signal change (wild-type ribosome), % (no concentration beside the values); AID 720706; 350,000 tested, 1.6% active; E. coli WT GFP vs humanized-ribosome RFP mutants, fluorescence, 24 h; stronger effect = lower value; DMSO median 0, no signal -100;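 active means significant combined selectivity score with lowered wild-type GFP, culture density cut under 30%, mutant RFP and density less affected; inactive means any of these conditions unmet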
PglD DTNB: blocks C. jejuni PglD acetyltransferase activity; purified PglD enzyme, DTNB colorimetric CoA detection; AID 602405; inhibition, % at 12.5 µM; 360,000 tested, 0.098% active; in the data active means inhibition above about 16%, passing the limit was not always enough
Cneo AK release: causes C. neoformans cell lysis. adenylate kinase release luminescence, 4 h; normalised: neutral wells 0, clomiphene wells 100. lysis activity, % at 15 µM. 360,000 tested, 0.2% active. AID 651654;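 active means mean lysis activity across replicates of at least 80%, whatever share of replicates individually reach that level; inactive means mean lysis activity below 80%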
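Assay system: C. neoformans cells. Amount: yeast cell density of 5 × 10^6 cells/mL. Technique: AK luminescence. Buffer or medium: YPD. Times: static 4 h at 37 °C with compound, 1 h detection. Dosing: single-point compound dose. Read-out: lysis from increased AK signal.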
CR mimetic SO: caloric restriction mimetics inhibiting age-related superoxide in yeast; superoxide response (% of plate mean), % at 10 µM; S. cerevisiae aged cells, superoxide DHE fluorescence; stronger effect = lower value; 330,000 tested, 0.18% active;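 active means superoxide response under a set limit, about three screen SD below normal, cut at about 65% in these data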;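 further: yeast aged for seven days with compound at 30 °C before DHE staining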
A number is an active result; 0 = inactive; - = no result given.

SMILES | Mot1-301 SUMO | rRNA inh HTS | PglD DTNB | Cneo AK release | CR mimetic SO
C[C@@H]1CN([C@@H](C)CO)S(=O)(=O)c2ccc(C#C[C@@H](C)O)cc2O[C@H]1CN(C)C(=O)C1CCCCC1 | - | 0 | 0 | 0 | -
O=S(=O)(Nc1ccc(-c2cn3ccccc3n2)cc1)c1ccccc1 | 0 | 0 | 0 | 0 | 0
COc1ccc(NC(=O)CN(C)C(=O)CSc2ccc(Br)cc2)cc1 | 0 | -30 | 0 | 0 | 0
O=C(CC(=O)NCc1cccnc1)NCc1cccnc1 | 0 | - | 0 | 0 | 0
C[C@@H]1CC=CC[C@@H](c2ccccc2)NC(=O)[C@H](Cc2ccccc2)N(C)C(=O)c2ccccc2O1 (mixture of isomers) | - | 0 | - | - | -
CSc1ncc(Cl)c(C(=O)Nc2ccccc2[N+](=O)[O-])n1 | 0 | 0 | 0 | 0 | 0
C[C@@H]1CCCCO[C@H](CN(C)Cc2ccc3c(c2)OCO3)[C@H](C)CN([C@H](C)CO)C(=O)c2cc(NC(=O)Nc3cccc4ccccc34)ccc2O1 | - | 0 | 0 | 88.2 | -
CC(C)NC(=O)N(C)C[C@@H]1OCc2ccccc2-c2ccccc2C(=O)N([C@H](C)CO)C[C@H]1C | - | 0 | 0 | 0 | -
O=C(/C=C/N1CCOCC1)c1cc2ccccc2o1 | 0 | - | - | - | 0
O=C(N[C@H]1CC[C@H](CCn2cc(-c3ccccn3)nn2)O[C@@H]1CO)c1ccccc1 | - | 0 | 0 | 0 | -
COc1ccc(C(C#N)=C2C=C(Cl)C(=NO)C=C2Cl)cc1 | - | -18.6 | - | - | -
S=C(NCc1ccc(Cl)cc1)NCc1ccccn1 | 0 | 0 | - | - | 0
c1ccc(Cn2ncc3c(NCc4ccco4)ncnc32)cc1 | 0 | - | 0 | 0 | 0
Cc1cc[n+](CC[n+]2ccc(C)cc2)cc1 | 0 | 0 | 0 | 0 | 0
CC(C(=O)Nc1ccc(O)cc1)c1cccc(C(=O)c2ccccc2)c1 (stereo not given) | 0 | -36.8 | - | - | 0
O=C(NCCc1ccccc1)[C@H]1[C@H](CO)[C@H]2Cn3c(cccc3=O)[C@@H]1N2C(=O)C1CCC1 | - | 0 | 0 | 105 | -
COc1ccc(C2=Nc3ccccc3NC(=O)C2N(C(=O)c2ccnc3ccccc23)c2ccccc2)cc1 (stereo not given) | - | -21 | 0 | 0 | -
COc1ccc(C(=O)Nc2ccc3c(c2)OC[C@@H](C)N(C(C)=O)C[C@H](C)[C@@H](OC)CN(C)C3=O)cc1 | - | 0 | 0 | 0 | -
O=C(C[C@H]1CC[C@H]2[C@@H](COC[C@@H](O)CN2S(=O)(=O)c2ccc(Oc3ccccc3)cc2)O1)Nc1ccccc1 | - | 0 | 0 | 0 | -
Cc1c(Cl)cccc1NC(=S)N=Nc1c(O)n(CN2CCOCC2)c2ccccc12 | 364.7 | - | - | - | 0
COc1ccc(-c2cc(C(=O)N3CCCCCC3)c3ccccc3n2)c(OC)c1 | 0 | -33 | 0 | 0 | 0
C(=N\N1CCN(Cc2cccc3ccccc23)CC1)/c1cccnc1 | 0 | -30 | - | - | 0
CC(C)(C)c1ccc(CC(=O)N2CCC2(C)C(=O)NS(=O)(=O)c2cccc(Cl)c2)cc1 (stereo not given) | - | -33.0 | 0 | 0 | -
O=C(COc1ccccc1Br)Nc1ccc(S(=O)(=O)N2CCCC2)cc1 | 0 | -23.2 | 0 | 0 | 0
NC(=NCc1ccco1)NC(=O)c1ccc(Cl)cc1 | 0 | -25 | - | - | 0
CC(O)CC(C(=O)NNc1ccccc1)C(=O)NNc1ccccc1 (stereo not given) | 606 | 0 | - | - | 0
Cc1cc(C)c(C(CC(=O)c2cccs2)C(C#N)C#N)c(C)c1 (stereo not given) | 477.3 | - | - | - | 0
